The source of these data is publication PMC11290325 (Chemical Science, 2024).

The subject of assay [1] is M13 phages. Description: Phage infectivity. On the set-up: species or system M13 bacteriophage. The note with it: PBS pH 7.4, 20 min, room temperature. A digest of the protocol:
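M13 phages displaying an N-terminal KGGSC pIII peptide with a factor Xa site were grown in E. coli TG1 and PEG-purified. They were then TCEP-reduced, factor Xa-digested and blocked with CBT (0.5 mM). After CBT removal and buffer exchange, they were treated with OPA at 100, 300 or 500 µM in PBS pH 7.4 for 20 min at room temperature. Titers (cfu) were measured after each stage by infecting TG1.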

For assay [2], the target named is hKeap1 (Homo sapiens, UniProt Q14145). Description: BLI binding to hKeap1. The note with it: Hk2 and Hk3 tested up to 100 μM.
hKeap1, sequence (Q14145 whole entry): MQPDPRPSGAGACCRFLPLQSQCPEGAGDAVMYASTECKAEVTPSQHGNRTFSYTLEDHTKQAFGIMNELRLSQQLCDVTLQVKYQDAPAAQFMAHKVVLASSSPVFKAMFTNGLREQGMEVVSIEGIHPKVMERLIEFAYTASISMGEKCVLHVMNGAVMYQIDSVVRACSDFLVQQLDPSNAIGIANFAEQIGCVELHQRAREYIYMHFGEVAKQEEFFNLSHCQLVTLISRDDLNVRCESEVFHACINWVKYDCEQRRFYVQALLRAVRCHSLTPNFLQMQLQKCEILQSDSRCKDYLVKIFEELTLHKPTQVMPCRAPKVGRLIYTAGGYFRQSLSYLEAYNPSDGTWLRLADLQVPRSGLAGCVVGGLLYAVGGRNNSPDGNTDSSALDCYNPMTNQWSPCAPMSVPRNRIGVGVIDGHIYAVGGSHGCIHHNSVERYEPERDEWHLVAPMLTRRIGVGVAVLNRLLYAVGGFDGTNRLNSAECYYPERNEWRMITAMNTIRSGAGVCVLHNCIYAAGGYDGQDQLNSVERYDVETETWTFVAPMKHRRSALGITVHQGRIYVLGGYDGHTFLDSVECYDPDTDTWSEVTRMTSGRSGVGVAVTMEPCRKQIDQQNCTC
The target of assay [3] is T1, PTP1B (Homo sapiens, UniProt P18031).
T1 sequence (P18031 1-435): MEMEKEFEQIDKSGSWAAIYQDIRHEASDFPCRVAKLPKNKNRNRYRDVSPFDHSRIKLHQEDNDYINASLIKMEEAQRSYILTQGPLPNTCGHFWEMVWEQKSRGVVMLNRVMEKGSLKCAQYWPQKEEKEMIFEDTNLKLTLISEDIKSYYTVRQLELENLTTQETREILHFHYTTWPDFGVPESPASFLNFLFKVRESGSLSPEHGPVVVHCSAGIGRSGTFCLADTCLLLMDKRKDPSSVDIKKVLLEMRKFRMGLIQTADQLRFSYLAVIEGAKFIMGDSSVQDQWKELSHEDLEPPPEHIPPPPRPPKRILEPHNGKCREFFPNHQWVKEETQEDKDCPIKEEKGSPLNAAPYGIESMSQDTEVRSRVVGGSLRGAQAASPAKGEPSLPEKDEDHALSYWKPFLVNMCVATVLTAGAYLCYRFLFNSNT
The assay is described as follows: Bio-Layer Interferometry. The assay is classed as binding. A digest of the protocol: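 Bio-layer interferometry […]. Wavelength shift and kinetic parameters were recorded. Kd was obtained by curve fitting. Cyclic peptides were made by OPA treatment of purified SPPS linear precursors.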

The target of assay [4] is T1, PTP1B. The assay is described as follows: in vitro enzyme inhibition of PTP1B. It is filed as biochemical.
Assay [5] deals with NEK7 (Homo sapiens, UniProt Q8TDX7). The assay is described as follows: BLI binding to NEK7.
NEK7, sequence (Q8TDX7 whole entry): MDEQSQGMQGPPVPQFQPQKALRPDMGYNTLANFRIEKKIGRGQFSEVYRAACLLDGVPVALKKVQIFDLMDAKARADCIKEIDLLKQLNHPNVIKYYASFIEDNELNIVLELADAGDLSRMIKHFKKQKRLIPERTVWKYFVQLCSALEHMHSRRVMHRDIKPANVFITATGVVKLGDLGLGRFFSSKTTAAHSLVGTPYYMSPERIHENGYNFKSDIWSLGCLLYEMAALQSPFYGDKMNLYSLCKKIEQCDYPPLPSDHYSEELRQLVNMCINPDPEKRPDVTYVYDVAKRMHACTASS

Where a SMILES comes first, the peptide text is derived from it.

On to `O=Cc1ccccc1C=O` [OPA, ortho-phthalaldehyde], for which the “impact on M13 phages in cfus” value in assay [1] (OPA concentration below 300 μM) is recorded as “no significant impact”. Moreover, the “reduction in infectivity compared to untreated phage supernatant” value in assay [1] (OPA surpassing the 500 μM threshold) is reported as “over 20 fold”. With `CC(=O)N[C@H]1CCCCn2cc3ccccc3c2SC[C@@H](C(N)=O)NC(=O)CNC(=O)[C@H](CCC(=O)O)NC(=O)CNC(=O)[C@H]([C@@H](C)O)NC(=O)[C@H](C)NC(=O)[C@H]([C@@H](C)O)NC(=O)[C@H](CCC(N)=O)NC1=O` [Hk3] (HELM PEPTIDE1{[ac].[O=C([C@H](CCCCn1cc2ccccc2c1[*:3])N[*:1])[*:2]].Q.T.A.T.G.E.G.C.[am]}$PEPTIDE1,PEPTIDE1,2:R3-10:R3$$$V2.0), the “binding to hKeap1 (in words)” value in assay [2] is reported as “did not exhibit significant affinity”.

As to Ac-KTFLHWRYC-NH2 [M1_SS], in assay [3], binding was characterised by a dissociation constant (Kd) of 9.2 ± 0.9 µM. The “reduction in affinity compared to its cyclic counterpart” value in assay [3] (BLI, linear precursor vs cyclic M1_OPA) was “four-fold”. Further, the concentration for half-maximal inhibition (IC50) in assay [4] came out at 54.8 ± 4.21 µM. Regarding `CC(=O)N[C@H]1CCCCn2cc3ccccc3c2SC[C@@H](C(N)=O)NC(=O)[C@H](CCC(=O)O)NC(=O)CNC(=O)[C@H]([C@@H](C)O)NC(=O)[C@H](CC(=O)O)NC(=O)[C@@H]2CCCN2C(=O)[C@H](CC(=O)O)NC(=O)[C@H](CC(C)C)NC1=O` [Hk2] (HELM PEPTIDE1{[ac].[O=C([C@H](CCCCn1cc2ccccc2c1[*:3])N[*:1])[*:2]].L.D.P.D.T.G.E.C.[am]}$PEPTIDE1,PEPTIDE1,2:R3-10:R3$$$V2.0), the “binding to hKeap1 (in words)” value in assay [2] is listed as “did not exhibit significant affinity”. Same read-out and setting: then Ac-KQTATGRGC-NH2 [Hk1_SS], with “no interaction”. Regarding Ac-KLFLHWARC-NH2 [M2_SS], the “binding to PTP1B (in words)” value in assay [3] (BLI) is reported as “unable to bind”. For the compound `CC[C@H](C)[C@@H]1NC(=O)[C@H](CC(C)C)NC(=O)[C@@H]2CCCN2C(=O)[C@H](Cc2ccccc2)NC(=O)[C@H](CC(C)C)NC(=O)[C@H](CC(C)C)NC(=O)[C@@H](NC(C)=O)CCCCn2cc3ccccc3c2SC[C@@H](C(N)=O)NC(=O)[C@H](CC(N)=O)NC1=O` [N3] (HELM PEPTIDE1{[ac].[O=C([C@H](CCCCn1cc2ccccc2c1[*:3])N[*:1])[*:2]].L.L.F.P.L.I.N.C.[am]}$PEPTIDE1,PEPTIDE1,2:R3-10:R3$$$V2.0), the “binding to NEK7 (in words)” value in assay [5] is on record as “low binding capacity”.
